Converted amounts (≈) assume the structure as drawn.
Key:
[1] = Antimicrobial activity against Group C Streptococcus assessed as susceptible isolates by agar dilution method; assay type: functional, Streptococcus sp. 'group C'
Procedure, shortened: (§1)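 Clinical isolates of beta-hemolytic streptococci, S. mitis and S. pneumoniae were tested by CLSI methodology, with Mueller-Hinton medium supplemented with 5% lysed horse blood. S. aureus ATCC 29213 and S. pneumoniae ATCC 49619 served as control strains. The percentage of susceptible isolates was derived from CLSI breakpoints.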

[2] = Antimicrobial activity against Group C Streptococcus by agar dilution method; assay type: functional; details: Streptococcus sp. 'group C'; procedure, shortened: as §1
Staphylococcus aureus [3] = assay: Antimicrobial activity against methicillin-sensitive Staphylococcus aureus by agar dilution method; assay type: functional
Procedure, shortened: (§2)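 MICs against clinical MRSA or MSSA isolates by CLSI agar dilution, with S. aureus ATCC 29213 as control strain. Percentage of susceptible isolates was calculated from the MICs using CLSI breakpoints.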

Staphylococcus aureus [4] = assay: Antimicrobial activity against vancomycin-resistant Staphylococcus aureus by agar dilution method; assay type: functional
Procedure, shortened: (§3)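 Clinical S. aureus isolates classed as hVISA or VISA by population analysis profiling. MICs by CLSI agar dilution, with S. aureus ATCC 29213 as control strain.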

[5] = Antimicrobial activity against Group G Streptococcus assessed as susceptible isolates by agar dilution method; assay type: functional, Streptococcus sp. 'group G'; procedure, shortened: as §1
[6] = Antimicrobial activity against Group G Streptococcus by agar dilution method; assay type: functional; details: Streptococcus sp. 'group G'; procedure, shortened: as §1
Streptococcus mitis = assay: Antimicrobial activity against Streptococcus mitis by broth dilution method
[7] = system: Streptococcus sp. 'group A'; assay: Antimicrobial activity against Group A Streptococcus by agar dilution method; assay type: functional; procedure, shortened: as §1
Staphylococcus aureus [8] = assay: Antimicrobial activity against methicillin-resistant Staphylococcus aureus by agar dilution method; assay type: functional; procedure, shortened: as §2
Staphylococcus aureus [9] = assay: Antimicrobial activity against vancomycin-resistant Staphylococcus aureus assessed as susceptible isolates by agar dilution method; assay type: functional
Streptococcus pneumoniae [10] = assay: Antimicrobial activity against Streptococcus pneumoniae by agar dilution method; assay type: functional; procedure, shortened: as §1
[11] = system: Streptococcus sp. 'group A'; assay: Antimicrobial activity against Group A Streptococcus assessed as susceptible isolates by agar dilution method; assay type: functional; procedure, shortened: as §1
Corynebacterium sp. = assay: Antimicrobial activity against Corynebacterium spp. by agar dilution method; assay type: functional
Staphylococcus [12] = assay: Antimicrobial activity against Coagulase-negative Staphylococcus by agar dilution method; assay type: functional
Procedure, shortened: (§4)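 CLSI agar dilution MIC testing of clinical isolates of staphylococci and Listeria. S. aureus ATCC 29213 and S. pneumoniae ATCC 49619 served as control strains. The percentage of susceptible isolates was calculated from CLSI breakpoints.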

Listeria monocytogenes = assay: Antimicrobial activity against Listeria monocytogenes by agar dilution method; assay type: functional; procedure, shortened: as §4
Staphylococcus [13] = assay: Antimicrobial activity against Coagulase-negative Staphylococcus assessed as susceptible isolates by agar dilution method; assay type: functional; procedure, shortened: as §4
Staphylococcus aureus [14] = assay: Antimicrobial activity against methicillin-sensitive Staphylococcus aureus assessed as susceptible isolates by agar dilution method; assay type: functional; procedure, shortened: as §2
[15] = system: Streptococcus sp. 'group B'; assay: Antimicrobial activity against Group B Streptococcus assessed as susceptible isolates by agar dilution method; assay type: functional; procedure, shortened: as §1
Staphylococcus aureus [16] = assay: Antimicrobial activity against Heterovancomycin-resistant Staphylococcus aureus by agar dilution method; assay type: functional; procedure, shortened: as §3
[17] = system: Streptococcus sp. 'group B'; assay: Antimicrobial activity against Group B Streptococcus by agar dilution method; assay type: functional; procedure, shortened: as §1
Staphylococcus aureus [18] = assay: Antimicrobial activity against Heterovancomycin-resistant Staphylococcus aureus assessed as susceptible isolates by agar dilution method; assay type: functional
Streptococcus pneumoniae [19] = assay: Antimicrobial activity against Streptococcus pneumoniae assessed as susceptible isolates by agar dilution method; assay type: functional; procedure, shortened: as §1

Structure (SMILES) | Activity [1] [%] | MIC50 [2] [µg/mL] | MIC90 [2] [µg/mL] | MIC50 (Staphylococcus aureus [3]) [µg/mL] | MIC90 (Staphylococcus aureus [3]) [µg/mL] | MIC50 (Staphylococcus aureus [4]) [µg/mL] | MIC90 (Staphylococcus aureus [4]) [µg/mL] | Activity [5] [%] | MIC50 [6] [µg/mL] | MIC90 [6] [µg/mL] | MIC (Streptococcus mitis) [µg/mL] | MIC50 (Streptococcus mitis) [µg/mL] | MIC [7] [µg/mL] | MIC50 [7] [µg/mL] | MIC90 [7] [µg/mL] | MIC (Staphylococcus aureus [8]) [µg/mL] | MIC50 (Staphylococcus aureus [8]) [µg/mL] | MIC90 (Staphylococcus aureus [8]) [µg/mL] | Activity (Staphylococcus aureus [9]) [%] | MIC50 (Streptococcus pneumoniae [10]) [µg/mL] | other results
CCCCCCCCCC(=O)N[C@@H](Cc1c[nH]c2ccccc12)C(=O)N[C@H](CC(N)=O)C(=O)N[C@@H](CC(=O)O)C(=O)N[C@@H]1C(=O)NCC(=O)N[C@@H](CCCN)C(=O)N[C@@H](CC(=O)O)C(=O)N[C@H](C)C(=O)N[C@@H](CC(=O)O)C(=O)NCC(=O)N[C@H](CO)C(=O)N[C@@H]([C@H](C)CC(=O)O)C(=O)N[C@@H](CC(=O)c2ccccc2N)C(=O)O[C@@H]1C | 100 | 0.03 (≈ 0.0185 µM) | 0.12 (≈ 0.074 µM) | 0.25 (≈ 0.154 µM) | 0.25 (≈ 0.154 µM) | 1 (≈ 0.617 µM) | 2 (≈ 1.23 µM) | 100 | 0.015 (≈ 0.00926 µM) | 0.03 (≈ 0.0185 µM) | 0.006 (≈ 0.0037 µM) | 0.25 (≈ 0.154 µM) | 0.015 (≈ 0.00926 µM) | 0.015 (≈ 0.00926 µM) | 0.03 (≈ 0.0185 µM) | 0.12 (≈ 0.074 µM) | 0.12 (≈ 0.074 µM) | 0.25 (≈ 0.154 µM) | 71 | 0.06 (≈ 0.037 µM) | MIC [6]: 0.015 µg/mL (≈ 0.00926 µM); MIC90 (Streptococcus pneumoniae [10]): 0.12 µg/mL (≈ 0.074 µM); Activity [11]: 100%; MIC50 (Corynebacterium sp.): 0.06 µg/mL (≈ 0.037 µM); MIC90 (Corynebacterium sp.): 0.12 µg/mL (≈ 0.074 µM); MIC50 (Staphylococcus [12]): 0.25 µg/mL (≈ 0.154 µM); MIC90 (Staphylococcus [12]): 0.5 µg/mL (≈ 0.309 µM); MIC50 (Listeria monocytogenes): 1 µg/mL (≈ 0.617 µM); MIC90 (Listeria monocytogenes): 2 µg/mL (≈ 1.23 µM); Activity (Staphylococcus [13]): 100%; Activity (Staphylococcus aureus [14]): 100%; Activity [15]: 100%; MIC50 (Staphylococcus aureus [16]): 0.5 µg/mL (≈ 0.309 µM); MIC90 (Staphylococcus aureus [16]): 0.5 µg/mL (≈ 0.309 µM); MIC [17]: 0.015 µg/mL (≈ 0.00926 µM); MIC50 [17]: 0.015 µg/mL (≈ 0.00926 µM); MIC90 [17]: 0.06 µg/mL (≈ 0.037 µM); Activity (Staphylococcus aureus [18]): 96%
CN(C)c1ccc(O)c2c1C[C@H]1C[C@H]3[C@H](N(C)C)C(O)=C(C(N)=O)C(=O)[C@@]3(O)C(O)=C1C2=O [MINOCYCLINE] | 84 | 0.25 (≈ 0.546 µM) | 4 (≈ 8.74 µM) | 0.25 (≈ 0.546 µM) | 0.25 (≈ 0.546 µM) | 1 (≈ 2.19 µM) | 4 (≈ 8.74 µM) | 75 | 0.25 (≈ 0.546 µM) | 16 (≈ 35 µM) | 0.25 (≈ 0.546 µM) | 0.25 (≈ 0.546 µM) | 0.12 (≈ 0.262 µM) | 0.12 (≈ 0.262 µM) | 0.25 (≈ 0.546 µM) | 0.25 (≈ 0.546 µM) | 0.25 (≈ 0.546 µM) | 0.25 (≈ 0.546 µM) | 96 | 0.25 (≈ 0.546 µM) | MIC (Staphylococcus aureus [3]): 0.25 µg/mL (≈ 0.546 µM); MIC90 (Streptococcus pneumoniae [10]): 0.25 µg/mL (≈ 0.546 µM); Activity [11]: 100%; MIC50 (Corynebacterium sp.): 2 µg/mL (≈ 4.37 µM); MIC90 (Corynebacterium sp.): 16 µg/mL (≈ 35 µM); MIC50 (Staphylococcus [12]): 0.5 µg/mL (≈ 1.09 µM); MIC90 (Staphylococcus [12]): 2 µg/mL (≈ 4.37 µM); MIC (Listeria monocytogenes): 0.25 µg/mL (≈ 0.546 µM); MIC50 (Listeria monocytogenes): 0.25 µg/mL (≈ 0.546 µM); MIC90 (Listeria monocytogenes): 16 µg/mL (≈ 35 µM); Activity (Staphylococcus [13]): 96%; Activity (Staphylococcus aureus [14]): 100%; Activity [15]: 29%; MIC50 (Staphylococcus aureus [16]): 0.25 µg/mL (≈ 0.546 µM); MIC90 (Staphylococcus aureus [16]): 0.5 µg/mL (≈ 1.09 µM); Activity (Streptococcus pneumoniae [19]): 93%; MIC50 [17]: 16 µg/mL (≈ 35 µM); MIC90 [17]: 32 µg/mL (≈ 69.9 µM); Activity (Staphylococcus aureus [18]): 92%

From ChEMBL document CHEMBL1649269, “In vitro activities of three new dihydrofolate reductase inhibitors against clinical isolates of gram-positive bacteria” (2009)
